# According to ChEMBL document CHEMBL2390862, “Enmein-type diterpenoid analogs from natural kaurene-type oridonin: Synthesis and their antitumor biological evaluation” (Eur J Med Chem, 2013):
# Assays:
# Type in all cases: functional, cell-based
# [1] = Cytotoxicity against human CaEs17 cells after 72 hrs by MTT assay; conditions: CaEs17, 72 h
# Summary of the method: (§1)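 K562, CaEs-17, Bel-7402 and MGC-803 cells in log phase seeded at 5 × 10⁴ cells/mL, incubated with or without test compounds at 37 °C, 5% CO₂; after 72 h MTT (5 mg/mL stock) added for 4 h, formazan dissolved in DMSO, OD read at 490 nm. Negative reference 0.1% DMSO, Taxol positive control. IC50 as mean ± S.D. of three independent experiments.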
# [2] = test system: MGC-803; test: Cytotoxicity against human MGC803 cells after 72 hrs by MTT assay; conditions: MGC-803, 72 h; summary of the method: as §1
# [3] = test system: K562; test: Cytotoxicity against human K562 cells after 72 hrs by MTT assay; conditions: K562, 72 h; summary of the method: as §1
# [4] = test system: Bel-7402; test: Cytotoxicity against human Bel7402 cells after 72 hrs by MTT assay; conditions: Bel-7402, 72 h; summary of the method: as §1
compound,measurement,setting,value
CC(=O)O[C@H]1C(=O)[C@@]2(C)[C@H]([C@H](OC(=O)c3ccccc3)[C@]3(O)C[C@H](OC(=O)[C@H](O)[C@@H](NC(=O)c4ccccc4)c4ccccc4)C(C)=C1C3(C)C)[C@]1(OC(C)=O)CO[C@@H]1C[C@@H]2O [PACLITAXEL],IC50,[1],430 nM
C=C1C(=O)[C@@]23C(=O)O[C@H]4CCC(C)(C)[C@H]5[C@H](O)OC[C@@]45[C@@H]2CC[C@@H]1[C@H]3O,IC50,[2],14200 nM
C=C1C(=O)[C@@]23C(=O)O[C@H]4CCC(C)(C)[C@H]5[C@H](O)OC[C@@]45[C@@H]2CC[C@@H]1[C@H]3OC(=O)c1ccc(C(F)(F)F)cc1,IC50,[2],960 nM
same,IC50,[3],370 nM
same,IC50,[1],760 nM
same,IC50,[4],1270 nM
C=C1C(=O)[C@@]23C(=O)O[C@H]4CCC(C)(C)[C@H]5[C@H](O)OC[C@@]45[C@@H]2CC[C@@H]1[C@H]3OC(=O)c1ccccc1Cl,IC50,[2],800 nM
same,IC50,[3],220 nM
same,IC50,[1],600 nM
same,IC50,[4],850 nM
C=C1C(=O)[C@@]23C(=O)O[C@H]4CCC(C)(C)[C@H]5[C@H](O)OC[C@@]45[C@@H]2CC[C@@H]1[C@H]3OC(=O)c1ccc(OC)cc1,IC50,[2],3330 nM
same,IC50,[3],690 nM
same,IC50,[1],2710 nM
same,IC50,[4],1790 nM
C=C1C(=O)[C@@]23C(=O)O[C@H]4CCC(C)(C)[C@H]5[C@H](O)OC[C@@]45[C@@H]2CC[C@@H]1[C@H]3OC(=O)CC,IC50,[2],1560 nM
same,IC50,[3],1020 nM
same,IC50,[1],1210 nM
same,IC50,[4],1530 nM
